The source of these data is ChEMBL document CHEMBL3259652, “Design and synthesis of novel 5,6-disubstituted pyridine-2,3-dione-3-thiosemicarbazone derivatives as potential anticancer agents” (Eur J Med Chem, 2014).

SMILES strings stand for the structures. A value given as a limit tells only on which side of the number the result lay.

What all share (type): functional, cell-based
One assay relates to MCF7. Briefly: Antiproliferative activity against human MCF7 cells after 72 hrs by MTT assay. The settings on record: MCF7, 72 h. The gist of the method: (§1)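 Log-phase cells seeded at 2 × 10⁴ cells/ml, 24 h at 37 °C in 5% CO₂, then exposed to compounds for 72 h at 37 °C. MTT (5 mg/ml) added for 4 h, medium discarded, formazan dissolved in DMSO, absorbance read at 570 nm. Each concentration in triplicate, experiment repeated three times. IC50 from dose-response curves of inhibition ratio versus untreated control.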
On the technique in general: Tetrazolium dyes change colour on reduction, which living cells bring about.

The next assay deals with HCT-116. Briefly: Antiproliferative activity against human HCT116 cells after 72 hrs by MTT assay. The settings on record: HCT-116, 72 h. The gist of the method:
as §1

Assay [1] can be described thus: Antiproliferative activity against human Bel7402 cells after 72 hrs by MTT assay. The settings on record: Bel-7402, 72 h. The gist of the method: as §1

Broadly, the IC50 is the concentration at which inhibition is half-maximal. A low value points to higher potency. On to `COc1ccccc1NC1=C/C(=N/NC(N)=S)C(=O)N=C1Nc1ccccc1OC`, for which the IC50 is 10.2 µM in the assay on MCF7, 20.8 µM in the assay with HCT-116 and 13.4 µM in assay [1].

Consider `N/C(=N\N=C1\C=C(Nc2cccc(Cl)c2)C(Nc2cccc(Cl)c2)=NC1=O)SCc1ccccc1`, for which the concentration for half-maximal inhibition (IC50) in the assay with MCF7 came out at 15.2 µM; in the assay on HCT-116 it was 11.7 µM; in assay [1] it was 7.16 µM.

For `Cc1cccc(NC2=C/C(=N/NC(N)=S)C(=O)N=C2Nc2cccc(C)c2)c1`, the IC50 in the assay with MCF7 is 0.15 µM; in the assay with HCT-116 it was 8.65 µM; in assay [1], 2.73 µM.

On to `N/C(=N\N=C1\C=C(Nc2ccc(Cl)cc2)C(Nc2ccc(Cl)cc2)=NC1=O)SCc1ccccc1`, for which the IC50 in the assay with MCF7 came out at 7.72 µM; in the assay on HCT-116, 9.6 µM; in assay [1] it was 17.3 µM.

`O=c1[nH]cc(F)c(=O)[nH]1` [FLUOROURACIL]: the results for the IC50 (in the assay on MCF7; in the assay on HCT-116; in assay [1]) were 7.08 µM, 10.5 µM and 11.1 µM, respectively.

Regarding `Cc1ccc(NC2=C/C(=N/N=C(\N)SCc3ccccc3)C(=O)N=C2Nc2ccc(C)cc2)cc1`, the half-inhibitory concentration (IC50) came out at 13.4 µM in the assay on MCF7, 8.27 µM in the assay with HCT-116 and 7.68 µM in assay [1].

As for `Cc1ccccc1NC1=C/C(=N/NC(N)=S)C(=O)N=C1Nc1ccccc1C`, the results for the IC50 (in the assay on MCF7; with HCT-116; in assay [1]) were 0.58 µM, 1.52 µM and 1.71 µM, respectively.

Turning to `COc1cccc(NC2=C/C(=N/NC(N)=S)C(=O)N=C2Nc2cccc(OC)c2)c1`, in the assay on MCF7, the half-inhibitory concentration (IC50) was > 50 µM.

As to `N/C(=N\N=C1\C=C(Nc2ccc(F)cc2)C(Nc2ccc(F)cc2)=NC1=O)SCc1ccccc1`, the IC50 was 7.58 µM in the assay with MCF7, 11.5 µM with HCT-116 and 7.69 µM in assay [1].

On to `COc1ccc(NC2=C/C(=N/NC(N)=S)C(=O)N=C2Nc2ccc(OC)cc2)cc1`, for which the IC50 in the assay on MCF7 stood at 10.4 µM; in the assay on HCT-116 it was 22.4 µM; in assay [1], 17.8 µM.

Regarding `Cc1ccccc1NC1=C/C(=N/N=C(\N)SCc2ccccc2)C(=O)N=C1Nc1ccccc1C`, the results for the 50% inhibitory concentration (IC50) (in the assay on MCF7; in the assay with HCT-116; in assay [1]) were 16.3 µM, 13.8 µM and 17.1 µM, respectively.

With `NC(=S)N/N=C1/C=C(Nc2cccc([N+](=O)[O-])c2)C(Nc2cccc([N+](=O)[O-])c2)=NC1=O`, the values for the IC50 (with MCF7; with HCT-116; in assay [1]) were 11.1 µM, 19.4 µM and 8.11 µM, respectively.

In the case of `NC(=S)N/N=C1/C=C(Nc2cccc(Cl)c2)C(Nc2cccc(Cl)c2)=NC1=O`, the 50% inhibitory concentration (IC50) in the assay with MCF7 was found to be 0.63 µM; with HCT-116, 3.38 µM; in assay [1] it was 2.19 µM.

With `Cc1cccc(NC2=C/C(=N/N=C(\N)SCc3ccccc3)C(=O)N=C2Nc2cccc(C)c2)c1`, the IC50 came out at 9.34 µM in the assay with MCF7, 12.8 µM with HCT-116 and 8.72 µM in assay [1].

Consider `NC(=S)N/N=C1/C=C(Nc2ccc(F)cc2)C(Nc2ccc(F)cc2)=NC1=O`, for which the half-maximal inhibitory concentration (IC50) in the assay with MCF7 stood at 1.12 µM; in the assay on HCT-116, 3.72 µM; in assay [1] it was 3.66 µM.

`NC(=S)N/N=C1/C=C(Nc2ccccc2Cl)C(Nc2ccccc2Cl)=NC1=O`: the IC50 turned out to be 3.49 µM in the assay with MCF7, 3.54 µM in the assay on HCT-116 and 3.42 µM in assay [1].

In the case of `NC(=S)N/N=C1/C=C(Nc2ccc(Cl)cc2)C(Nc2ccc(Cl)cc2)=NC1=O`, the IC50 with MCF7 was 1.37 µM; in the assay with HCT-116, 0.19 µM; in assay [1] it was 0.82 µM.

For `Cc1ccc(NC2=C/C(=N/NC(N)=S)C(=O)N=C2Nc2ccc(C)cc2)cc1`, the figures for the IC50 (in the assay with MCF7; in the assay on HCT-116; in assay [1]) were 3.06 µM, 7.04 µM and 4.33 µM, respectively.

Take `NC(=S)N/N=C1/C=C(Nc2ccccc2)C(Nc2ccccc2)=NC1=O`: the IC50 was determined as 7.11 µM in the assay on MCF7, 24.7 µM in the assay on HCT-116 and 11.9 µM in assay [1].

Consider `CCOc1ccc(NC2=C/C(=N/NC(N)=S)C(=O)N=C2Nc2ccc(OCC)cc2)cc1`, for which the concentration for half-maximal inhibition (IC50) amounted to 13.7 µM in the assay on MCF7, 21.3 µM with HCT-116 and 31 µM in assay [1].

As to `NC(=S)N/N=C1/C=C(Nc2ccc(Br)cc2)C(Nc2ccc(Br)cc2)=NC1=O`, the 50% inhibitory concentration (IC50) was determined as 2.58 µM with MCF7, 2.15 µM in the assay on HCT-116 and 5.84 µM in assay [1].

Consider `COc1ccccc1NC1=C/C(=N/N=C(\N)SCc2ccccc2)C(=O)N=C1Nc1ccccc1OC`, for which the IC50 with MCF7 is 8.34 µM; in the assay with HCT-116 it was 14.5 µM; in assay [1], 13.1 µM.
